Data on nine molecules can be found in ChEMBL document CHEMBL3593186, “Synthesis, β-hematin inhibition studies and antimalarial evaluation of dehydroxy isotebuquine derivatives against Plasmodium berghei” (Bioorg Med Chem, 2015).

The test system of data set [1] is Plasmodium berghei. The data set is described as follows: Antimalarial activity against chloroquine susceptible Plasmodium berghei ANKA infected in Balb-C mouse assessed as host survival days at 20 mg/kg, ip qd for 4 days (reference value: 6.80 +/- 0.70 days). Type of data set: functional.
A short description of data set [2]: Inhibition of haemozoin formation using hemin chloride assessed as beta-hematin formation at 5 to 100 uM after 48 hrs. Type of data set: physicochemical. The gist of the method:
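Hemin chloride (4 mM in DMSO) was mixed with compound in DMSO at 100–5 µM, in triplicate. Water or DMSO served as controls. β-Hematin formation was started with 0.2 M acetate buffer, pH 4.4, and run for 48 h at 37 °C. The pellet was washed with DMSO, dissolved in 0.2 N NaOH, diluted 1:2 in 0.1 N NaOH and read at 405 nm, giving % inhibition of haemozoin formation.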

Data set [3] concerns Plasmodium berghei. The data set is described as follows: Antimalarial activity against chloroquine susceptible Plasmodium berghei ANKA infected in Balb-C mouse assessed as reduction of parasitemia at 20 mg/kg, ip qd for 4 days by Giemsa staining (reference value: 65.20 +/- 2.58%). Type of data set: functional. Also on record: scale not given: the % may be the effect or the level left.

The test system of data set [4] is Plasmodium berghei. Put plainly: Antimalarial activity against chloroquine susceptible Plasmodium berghei ANKA infected in Balb-C mouse assessed as reduction of parasitemia at 25 mg/kg, ip qd for 4 days by Giemsa staining (reference value: 65.20 +/- 2.58%). Type of data set: functional.
Data set [5] deals with Plasmodium berghei. Put plainly: Antimalarial activity against chloroquine susceptible Plasmodium berghei ANKA infected in Balb-C mouse assessed as host survival days at 25 mg/kg, ip qd for 4 days (reference value: 6.80 +/- 0.70 days). Type of data set: functional.
The test system of data set [6] is Mus musculus. Put plainly: Toxicity in chloroquine susceptible Plasmodium berghei ANKA infected Balb-C mouse at 20 mg/kg, ip qd for 4 days. Type of data set: organism-based. The settings on record: in vivo, 96 h.

Consider `Cl.Clc1ccc(-c2cc(Nc3ccnc4cc(Cl)ccc34)ccc2CN2CCCCC2)cc1`, for which, in data set [1], the Survival was found to be 26 days. The “inhibition (INH)” value in data set [2] was 97.21%. Moreover, the Activity in data set [3] is reported as 7.3%.
On to `CCN(CC)Cc1ccc(Nc2ccnc3cc(Cl)ccc23)cc1-c1ccccc1.Cl`, for which, in data set [1], the Survival came out at 25.2 days. The “inhibition (INH)” value in data set [2] was 98.45%. Besides, the Activity in data set [3] was 3.2%.
On to `CCN(CC)CCCC(C)Nc1ccnc2cc(Cl)ccc12` (stereo unspecified) [CHLOROQUINE], for which the Parasitemia in data set [4] was found to be 0.6%. Moreover, the Survival in data set [5] was 29.4 days. In addition, the “inhibition (INH)” value in data set [2] was found to be 98.57%.
For `Cl.Clc1ccc2c(Nc3ccc(CN4CCOCC4)c(-c4ccccc4)c3)ccnc2c1`, the Survival in data set [1] was 23.2 days. Further, the “inhibition (INH)” value in data set [2] is listed as 98.04%. Besides, the Activity in data set [3] came out at 6.5%.
For `Cl.Clc1ccc(-c2cc(Nc3ccnc4cc(Cl)ccc34)ccc2CN2CCCC2)cc1`, in data set [1], the Survival came out at 27.3 days. In addition, the figures for the Activity result in data set [6] and in data set [3] were “Non-toxic” and 2%, respectively. Further, the “inhibition (INH)” value in data set [2] was 97.25%.
With `Cl.Clc1ccc2c(Nc3ccc(CN4CCCC4)c(-c4ccccc4)c3)ccnc2c1`, the Survival in data set [1] is 28.6 days. The Activity entry was “Non-toxic” in data set [6] and 2.1% in data set [3]. For the same molecule, in data set [2], the “inhibition (INH)” value is on record as 98.49%.
As for `CN1CCN(Cc2ccc(Nc3ccnc4cc(Cl)ccc34)cc2-c2ccc(Cl)cc2)CC1.Cl`, the “inhibition (INH)” value in data set [2] is listed as 1.61%.
For the molecule `Cl.Clc1ccc2c(Nc3ccc(CN4CCCCC4)c(-c4ccccc4)c3)ccnc2c1`, in data set [1], the Survival is 28.4 days. The Activity entry in data set [6] is “Non-toxic”; in data set [3], 1.8%. Further, the “inhibition (INH)” value in data set [2] is given as 97.08%.
For `Cl.Clc1ccc(-c2cc(Nc3ccnc4cc(Cl)ccc34)ccc2CN2CCOCC2)cc1`, in data set [2], the “inhibition (INH)” value is 2.03%.
